Most compounds without a hit are left out; they make up all but 2.1% or so of the library.
GRK2 inh: compounds blocking aptamer binding on GRK2 – biochemical, human GRK2, bead flow cytometry, HTS, primary screen; AID 488847, 2010; 330,000 tested, 0.59% active; FAM-aptamer displacement from GRK2; inhibition of aptamer binding, % at 10 µM;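 active = inhibition of aptamer binding above 40%, roughly 3 SD of noise, on plates passing a quality check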;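 note: median bead fluorescence of bound FAM aptamer so fluorescent compounds give negative values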
DNMT1 inh: human DNMT1 methyltransferase inhibitors, primary screen, biochemical, molecular beacon, fluorescence, HinP1I cleavage, uHTS | DNA (cytosine-5)-methyltransferase 1 (Homo sapiens), P26358 | inhibition (reported as % activation of signal), % at 10 µM | 360,000 tested, 0.83% active | AID 588458, 2011; in the data active = inhibition above about 50%
SUMO1-SIM PPI: modulators of SUMO1 protein-protein interactions, primary screen, biochemical, uHTS | Small ubiquitin-related modifier 1 (Homo sapiens), P63165 | SUMO1 binding to a labelled peptide, TR-FRET, 1 h | inhibition, % at 20 µM | 360,000 tested, 0.33% active | AID 602429, 2012; in the data active = inhibition above about 37%
Scp1 inh: Scp-1 phosphatase inhibitors, primary screen, biochemical, colorimetric, uHTS | Carboxy-terminal domain RNA polymerase II polypeptide A small phosphatase 1 (Homo … | Recombinant Scp1, phosphopeptide, malachite green phosphate absorbance | inhibition, % at 20 µM | 340,000 tested, 0.88% active | AID 493091, 2011;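 active = inhibition above about 50% at 20 µM, limit read from the data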
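Test system: SCP-1 phosphatase catalytic domain, residues 76-261; measured by: colorimetric phosphate reagent with accelerator and stabiliser, absorbance at 630 nm; timing: enzyme reaction 45 min at room temperature, colour 5 min, stabilisation 30 min; also added: Phosphorylated 17-residue peptide substrate; compound dosing: one concentration, 20 µM, with 1.0% DMSO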
LMPTP inh: LMPTP phosphatase inhibitors, primary screen, biochemical, fluorescence intensity, uHTS | Low molecular weight phosphotyrosine protein phosphatase (Homo sapiens), P24666 | recombinant LMPTP-A, OMFP fluorogenic substrate | inhibition, % at 20 µM | 360,000 tested, 0.22% active | AID 651560, 2012;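 active = compounds that cut the enzyme signal by at least half of the control window in the single-dose screen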
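material = LMPTP-A | quantity = 0.625 nM enzyme | reagent = OMFP substrate, 400 µM final | buffer or medium = Bis-Tris pH 6.0, DTT, detergent | detection = endpoint fluorescence intensity from OMFP dephosphorylation | dosing = single 20 µM dose | read-out basis = % inhibition relative to no-enzyme and uninhibited control wells | control set = no-enzyme and uninhibited controls | timing = 50 min at room temperature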
STEP inh: STEP phosphatase inhibitors, primary screen, biochemical, fluorescence intensity, uHTS; AID 588621, 2011; inhibition, % at 20 µM; Tyrosine-protein phosphatase non-receptor type 5 (Homo sapiens), P54829; recombinant STEP, OMFP fluorogenic substrate; 360,000 tested, 0.25% active;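 active = inhibition at 20 µM, scaled per plate between control wells, above about 37%, limit read from the data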
Target sequence (P54829 whole entry, looked up): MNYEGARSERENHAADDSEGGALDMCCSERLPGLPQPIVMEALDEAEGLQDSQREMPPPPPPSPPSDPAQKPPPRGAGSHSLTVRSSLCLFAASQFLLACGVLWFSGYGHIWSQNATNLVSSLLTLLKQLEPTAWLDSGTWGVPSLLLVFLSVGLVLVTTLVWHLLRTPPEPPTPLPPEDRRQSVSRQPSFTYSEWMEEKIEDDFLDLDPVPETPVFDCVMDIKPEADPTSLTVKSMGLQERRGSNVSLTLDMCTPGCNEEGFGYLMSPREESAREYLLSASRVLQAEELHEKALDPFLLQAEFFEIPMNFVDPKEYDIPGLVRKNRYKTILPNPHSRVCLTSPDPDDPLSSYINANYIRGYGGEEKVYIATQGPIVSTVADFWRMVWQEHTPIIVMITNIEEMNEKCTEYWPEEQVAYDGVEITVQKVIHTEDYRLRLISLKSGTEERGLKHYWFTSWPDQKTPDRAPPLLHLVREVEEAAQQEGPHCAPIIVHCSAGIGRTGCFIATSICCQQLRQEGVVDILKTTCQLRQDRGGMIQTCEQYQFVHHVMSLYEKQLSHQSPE
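System: STEP phosphatase, cell-free reaction; Buffer or medium: Bis-Tris pH 6.0 buffer with DTT, detergent; Incubation: 20 min at room temperature, dark; Measured by: fluorescence, 480/540 nm.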
GRK2 inh confirm: GRK2 aptamer-displacing inhibitors, retest, confirmation, biochemical, cherry pick 1, bead flow cytometry; shares compounds with GRK2 inh; bead-bound GRK2, FAM-aptamer displacement; aptamer displacement, % at 10 µM; 2,000 tested, 4% active; AID 504451, 2011;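 active = aptamer displacement above 40%, near three times the noise of non-fluorescent compounds, on plates passing quality checks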;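 note: negative values mostly reflect intrinsic compound fluorescence rather than true enhancement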
FAM quench CP1: counter-screen for GRK2 aptamer inhibitors: fluorescent aptamer quenchers | shares compounds with GRK2 inh | AID 504580 | fluorescence response (% of DMSO), % at 10 µM | Carboxyfluorescein RNA aptamer on beads, flow cytometry quenching; hits give low values | 2,000 tested, under 10 active;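 active = compounds that quench the bead-bound fluorescent RNA probe, cutting fluorescence to under half of the solvent control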;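 note: counterscreen run without GRK2 so only probe quenching by compound is measured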
GRK2 CP2: GRK2 aptamer-displacing inhibitors, hit retest, confirmation, biochemical, cherry pick 2, bead flow cytometry | bead-bound GRK2, FAM-aptamer displacement | AID 504782, 2011 | shares compounds with GRK2 inh | 360 tested, under 10 active | inhibition of aptamer binding, % at 10 µM;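 active = inhibition of aptamer binding above 40%, about triple the noise seen with nonglowing compounds, on plates passing quality control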;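 note: negative values mostly come from compounds that fluoresce themselves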
FAM quench SP: quenches fluorescent RNA aptamer, GRK2 hit artifact. shares compounds with GRK2 inh. carboxyfluorescein RNA aptamer beads, flow cytometry quenching; hits give low values. fluorescence response vs DMSO, % at 10 µM. 360 tested, under 10 active. AID 588494;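 active = response vs DMSO under 50%, meaning signal dropped by over half, treated as fluorescence quencher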;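 note: labelled aptamer on streptavidin beads without GRK2 as a quench counter-screen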
Hits are given with their value; . = inactive; / = not tested or not shown.

SMILES	GRK2 inh	DNMT1 inh	SUMO1-SIM PPI	Scp1 inh	LMPTP inh	STEP inh	GRK2 inh confirm	FAM quench CP1	others
CCNC(=O)C1(C)CCCN(Cc2ccccc2-c2ccccc2)C1 (stereo not given)	/	.	.	/	.	.	/	/
COc1ccc(-c2c(C#CC(C)(C)O)c3ccccc3n2C)cc1	94	.	.	.	.	.	/	/	GRK2 CP2=.;FAM quench SP=.
COC(=O)C(C(=O)OC)c1ccccc1NC(=O)OCc1ccccc1	/	/	.	/	.	/	/	/
COc1ccc(NC(=O)C2Cc3c(-c4ccc(NC(C)=O)cc4)ccnc3O2)cc1OC (stereo not given)	/	.	.	/	.	.	/	/
O=C(/C=C/c1ccco1)N1CCN(S(=O)(=O)c2ccc(F)c(F)c2F)CC1	.	.	.	.	.	.	/	/
COc1ccc(CN(C)C(=O)c2ccc(NC(=O)CC3SC(N4CCCC4)=NC3=O)cc2)c(OC)c1 (stereo not given)	54	.	.	.	.	.	.	.
CC(C)c1onc(C(=O)N(C)C2CCCCC2)c1[N+](=O)[O-]	54.0	.	.	.	.	.	.	.
Cc1cc(NC(=O)C2CCN(S(=O)(=O)c3cnc[nH]3)CC2)ccc1Br	43.0	.	.	.	.	.	.	.
Cc1ccc([C@@H]2[C@@H]3C(=O)N(C)C(=O)[C@@H]3[C@@H]3C(=O)Nc4ccccc4C(=O)N23)cc1	.	.	.	.	.	.	/	/
CC(C)C[C@H]1CN(CCCC[C@H]2CNC(=O)C(=O)N2CC2CCCCC2)C(=O)C(=O)N1CCc1ccc(O)cc1	/	/	.	/	.	/	/	/
COc1cccc(N(CC(=O)NCCSCc2ccc(Cl)cc2)S(C)(=O)=O)c1	.	.	.	.	.	.	/	/
COC(=O)c1cc2occc2n1Cc1nc(-c2ccc(Cl)cc2)oc1C	.	.	.	.	.	.	/	/
C=CCN1C(=O)c2ccc(C(=O)N(CCC)CC(=O)Nc3ccccc3C)cc2C1=O	99.0	.	.	.	.	.	.	.
Cc1ccc2[nH]c(CNC(=O)C3CCCCC3)cc2c1	60	.	.	.	.	.	.	.
CCCCSCCCNC(=O)c1ccc2c(c1)N(CC)C(=O)c1ccccc1S2=O (stereo not given)	47.0	.	.	.	.	.	/	/	GRK2 CP2=.;FAM quench SP=.
COc1ccc(-c2cc(=O)c3ccc(O)cc3o2)cc1OC	/	.	.	/	.	.	/	/
O=C(c1ccccc1)N1CCCc2ccccc21	.	.	.	.	.	.	/	/
Cc1ccc(SCc2ccc(C(=O)Nc3nccs3)o2)cc1	.	.	.	.	.	.	/	/
COC(=O)c1ccccc1NC(=O)c1noc2c1CCCC2	.	.	.	.	.	.	/	/

High-throughput results as filed in PubChem.
